ChEMBL document CHEMBL1125870, “Chemical and biological studies on a series of lipid-soluble (trans-(R,R)- and -(S,S)-1,2-diaminocyclohexane)platinum(II) complexes incorporated in liposomes” (J Med Chem, 1991)

Experiments:
Mus musculus [1] = assay: Compound was tested for its efficacy against L1210 Leukemia in mice at a dose of 25 mg/kg through intraperitoneal route.(Treatment schedule day is 1).; format: functional, organism-based; design: dose 25 mg/kg
How it was run: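 Six B6D2F1 mice per group, 20-25 g, inoculated ip with 10^6 L1210/0 cells on day 0. A single ip dose of liposomal Pt (DMPC:DMPG 7:3 multilamellar vesicles in 0.9% NaCl) was given on day 1; doses of 12.5, 25 and 50 mg/kg were tested. %T/C = median survival treated/control ×100; study ended day 60; mean of three experiments.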

Rattus norvegicus [2] = species on record: Rattus norvegicus; assay: Compound was tested for the subacute single dose from the toxicity studies in rats.; format: organism-based; conditions: in vivo
Rattus norvegicus [3] = species on record: Rattus norvegicus; assay: Compound was tested for the subacute single dose from the toxicity studies in rats; format: organism-based; conditions: in vivo
Mus musculus [4] = assay: Compound was tested for its efficacy against L1210 / cisplatin Leukemia in mice at a dose of 25 mg/kg through intraperitoneal route.(Treatment schedule day is 1,5,9).; format: functional, organism-based; design: dose 25 mg/kg
How it was run: (§1)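 L1210/cisplatin cells (NCI repository) passaged weekly ip in BDF1 mice. Groups of six B6D2F1 mice, 20-25 g, inoculated ip with 10^6 cells on day 0, then given liposomal Pt (DMPC:DMPG 7:3 multilamellar vesicles in 0.9% NaCl) or cisplatin ip on days 1, 5 and 9. Read-out %T/C = median survival treated/control ×100; study ended day 60; average of two experiments.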

Mus musculus [5] = assay: Compound was tested for its efficacy against L1210 Leukemia in mice at a dose of 25 mg/kg through intraperitoneal route.(Treatment schedule day is 1,5,9).; format: functional, organism-based; design: dose 25 mg/kg
How it was run: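 L1210/0 leukemia passaged weekly ip in BDF1 mice. Six B6D2F1 mice per group (20-25 g) received 10^6 cells ip on day 0. Liposomal Pt (DMPC:DMPG 7:3 MLVs in 0.9% NaCl) or cisplatin was given ip on days 1, 5, 9; doses tested 12.5, 25, 50 mg/kg. Optimal dose is the highest %T/C without toxic deaths. %T/C is from median survival; study ended day 60; average of two experiments.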

Mus musculus [6] = assay: Compound was tested for its efficacy against L1210 / cisplatin Leukemia in mice at a dose of 5 mg/kg through intraperitoneal route.(Treatment schedule day is 1,5,9).; format: functional, organism-based; design: dose 5 mg/kg; how it was run: as §1
Mus musculus [7] = assay: Compound was tested for its efficacy against L1210 Leukemia in mice at a dose of 5 mg/kg through intraperitoneal route.(Treatment schedule day is 1,5,9).; format: functional, organism-based; design: dose 5 mg/kg

Substance: Pt (2,2-dimethyl-4-ethylhexanoato)2((R,R)-dach)
- T/C (Mus musculus [1]): 212%

Substance: Pt (2,2-diethylhexanoato)2((R,R)-dach) [listing 1 of 2 here]
- LD50 (Rattus norvegicus [2]): 80.8 mg/kg

Substance: Pt (2,2-diethyl-4-methylpentanoato)2((S,S)-dach) [listing 1 of 2 here]
- LD50 (Rattus norvegicus [3]): 81 mg/kg

Substance: Pt (2,2-diethyl-4-methylpentanoato)2((S,S)-dach) [listing 2 of 2 here]
- T/C (Mus musculus [1]): 160%

Substance: Pt (2,2-dimethyloctanoato)2((R,R)-dach) [listing 1 of 2 here]
- T/C (Mus musculus [4]): 355%
- T/C (Mus musculus [1]): 234%
- T/C (Mus musculus [5]): 257%

Substance: Pt (2,2-diethyl-4-methylpentanoato)2((R,R)-dach) [listing 1 of 2 here]
- LD50 (Rattus norvegicus [2]): 62.3 mg/kg

Substance: Pt (2,2-diethylhexanoato)2((R,R)-dach) [listing 2 of 2 here]
- T/C (Mus musculus [4]): 231%
- T/C (Mus musculus [1]): 253%
- T/C (Mus musculus [5]): 257%

Substance: CISPLATIN [listing 1 of 2 here]
- T/C (Mus musculus [6]): 112%
- T/C (Mus musculus [1]): 175%
- T/C (Mus musculus [7]): 220%

Substance: Pt (2,2-dimethyloctanoato)2((S,S)-dach) [listing 1 of 2 here]
- LD50 (Rattus norvegicus [2]): 87 mg/kg

Substance: Liposomal preparation of (ttans-(R,R)-dach)Pt complex containing isomeric mixture of neodecanoic acid (L-NDDP) [listing 1 of 2 here]
- LD50 (Rattus norvegicus [2]): 54 mg/kg

Substance: Pt (2,2-dimethyloctanoato)2((S,S)-dach) [listing 2 of 2 here]
- T/C (Mus musculus [1]): 150%

Substance: Pt (2,2-diethylhexanoato)2((S,S)-dach) [listing 1 of 2 here]
- T/C (Mus musculus [1]): 190%

Substance: Pt (2,2-dimethyloctanoato)2((R,R)-dach) [listing 2 of 2 here]
- LD50 (Rattus norvegicus [2]): 94.5 mg/kg

Substance: Liposomal preparation of (ttans-(R,R)-dach)Pt complex containing isomeric mixture of neodecanoic acid (L-NDDP) [listing 2 of 2 here]
- T/C (Mus musculus [4]): 200%
- T/C (Mus musculus [1]): 187%
- T/C (Mus musculus [5]): 312%

Substance: CISPLATIN [listing 2 of 2 here]
- LD50 (Rattus norvegicus [2]): 17.5 mg/kg

Substance: Pt (2,2-diethylhexanoato)2((S,S)-dach) [listing 2 of 2 here]
- LD50 (Rattus norvegicus [2]): 104 mg/kg

Substance: Pt (2,2-diethyl-4-methylpentanoato)2((R,R)-dach) [listing 2 of 2 here]
- T/C (Mus musculus [4]): 185%
- T/C (Mus musculus [1]): 225%
- T/C (Mus musculus [5]): 257%
